Reference: ChEMBL document CHEMBL4765378, “Discovery of simplified benzazole fragments derived from the marine benzosceptrin B as necroptosis inhibitors involving the receptor interacting protein Kinase-1” (Eur J Med Chem, 2020)
Activity calls are given as the source filed them. No cut-off for these calls is given here.

Columns and labels:
[1] = target: Dual specificity tyrosine-phosphorylation-regulated kinase 1A (Rattus norvegicus, UniProt Q63470); assay: Inhibition of recombinant rat DYRK1A kinase domain (1 to 499 residues) expressed in bacterial expression system using KKISGRLSPIMTEQ as substrate by ADP-glo assay
[2] = Cytotoxicity against human FADD-deficient Jurkat I 2.1 cells assessed as reduction in cell viability at >25 uM measured after 24 hrs by MTS assay; type: cell-based; settings: jurkat i 2.1, 24 h
[3] = target: Tyrosine-protein kinase ABL1 (Homo sapiens, UniProt P00519); assay: Inhibition of recombinant human ABL1 (118 to 535 residues) expressed in baculovirus infected Sf9 insect cells using EAIYAAPFAKKK as substrate by ADP-glo assay
Sequence of Tyrosine-protein kinase ABL1 (P00519 whole entry, the tested form may be a part): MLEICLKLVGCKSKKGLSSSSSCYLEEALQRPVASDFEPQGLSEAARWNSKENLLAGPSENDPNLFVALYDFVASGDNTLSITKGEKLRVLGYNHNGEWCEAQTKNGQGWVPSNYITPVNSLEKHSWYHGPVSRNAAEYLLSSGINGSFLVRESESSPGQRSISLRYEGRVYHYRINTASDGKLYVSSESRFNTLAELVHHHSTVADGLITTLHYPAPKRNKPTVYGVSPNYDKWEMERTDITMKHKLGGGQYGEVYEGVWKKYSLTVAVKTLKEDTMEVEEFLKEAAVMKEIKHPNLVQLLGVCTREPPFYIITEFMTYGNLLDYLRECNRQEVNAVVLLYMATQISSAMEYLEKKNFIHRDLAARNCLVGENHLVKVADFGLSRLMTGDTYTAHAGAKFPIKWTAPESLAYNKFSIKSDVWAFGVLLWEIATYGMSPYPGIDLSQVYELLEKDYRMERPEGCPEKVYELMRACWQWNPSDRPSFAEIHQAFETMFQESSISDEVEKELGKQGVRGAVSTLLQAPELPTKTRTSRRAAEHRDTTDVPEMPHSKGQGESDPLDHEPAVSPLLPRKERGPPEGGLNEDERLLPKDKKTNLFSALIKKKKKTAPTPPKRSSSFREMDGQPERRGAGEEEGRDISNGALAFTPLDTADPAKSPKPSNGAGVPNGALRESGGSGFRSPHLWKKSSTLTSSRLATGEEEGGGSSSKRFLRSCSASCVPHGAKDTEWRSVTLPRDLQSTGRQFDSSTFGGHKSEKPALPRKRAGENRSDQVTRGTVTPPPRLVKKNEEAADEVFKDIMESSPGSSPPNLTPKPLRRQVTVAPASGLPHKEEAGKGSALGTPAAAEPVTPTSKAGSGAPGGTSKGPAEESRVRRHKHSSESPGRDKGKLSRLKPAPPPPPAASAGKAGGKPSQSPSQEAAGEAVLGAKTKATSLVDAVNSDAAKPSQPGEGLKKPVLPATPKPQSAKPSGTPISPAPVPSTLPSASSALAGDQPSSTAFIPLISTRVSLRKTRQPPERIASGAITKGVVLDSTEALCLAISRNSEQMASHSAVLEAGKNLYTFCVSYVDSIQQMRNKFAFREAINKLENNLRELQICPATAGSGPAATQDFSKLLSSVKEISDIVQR

[4] = target: T1, Serine/threonine-protein kinase haspin (Homo sapiens, UniProt Q8TF76); assay: Inhibition of recombinant human HASPIN kinase domain (470 to 798 residues) expressed in bacterial expression system using histone H3(1-21) peptide as substrate by ADP-glo assay
T1 sequence (Q8TF76 whole entry): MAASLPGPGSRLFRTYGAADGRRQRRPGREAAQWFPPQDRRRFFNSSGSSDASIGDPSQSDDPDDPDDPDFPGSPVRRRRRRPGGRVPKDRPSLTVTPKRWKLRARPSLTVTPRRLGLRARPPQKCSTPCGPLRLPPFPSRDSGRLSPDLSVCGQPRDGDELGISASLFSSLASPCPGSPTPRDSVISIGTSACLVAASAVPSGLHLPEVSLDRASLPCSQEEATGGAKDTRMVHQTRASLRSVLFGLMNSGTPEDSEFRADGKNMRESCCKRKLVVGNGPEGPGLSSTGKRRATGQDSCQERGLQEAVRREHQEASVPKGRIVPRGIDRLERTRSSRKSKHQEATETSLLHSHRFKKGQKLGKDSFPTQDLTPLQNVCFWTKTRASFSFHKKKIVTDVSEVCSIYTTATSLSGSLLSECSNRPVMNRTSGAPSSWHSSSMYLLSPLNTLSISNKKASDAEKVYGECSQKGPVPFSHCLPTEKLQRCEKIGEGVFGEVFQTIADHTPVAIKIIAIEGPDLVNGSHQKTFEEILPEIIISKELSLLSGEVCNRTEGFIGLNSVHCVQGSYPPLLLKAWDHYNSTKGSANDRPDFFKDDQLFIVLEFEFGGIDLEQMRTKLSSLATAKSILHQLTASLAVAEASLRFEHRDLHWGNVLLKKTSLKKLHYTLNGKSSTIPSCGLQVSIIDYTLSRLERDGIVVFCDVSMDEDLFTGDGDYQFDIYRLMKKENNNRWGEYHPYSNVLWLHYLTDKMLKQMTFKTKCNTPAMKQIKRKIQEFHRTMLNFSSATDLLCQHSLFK

[5] = target: T2, Receptor-interacting serine/threonine-protein kinase 1 (Homo sapiens) (UniProt Q13546); assay: Inhibition of RIPK1 in human FADD-deficient Jurkat I 2.1 cells assessed as protection against TNFalpha-induced necroptosis by measuring remaining viable cells at 10 uM measured after 24 hrs by MTS assay relative to TNFalpha; type: cell-based
T2 sequence (whole entry): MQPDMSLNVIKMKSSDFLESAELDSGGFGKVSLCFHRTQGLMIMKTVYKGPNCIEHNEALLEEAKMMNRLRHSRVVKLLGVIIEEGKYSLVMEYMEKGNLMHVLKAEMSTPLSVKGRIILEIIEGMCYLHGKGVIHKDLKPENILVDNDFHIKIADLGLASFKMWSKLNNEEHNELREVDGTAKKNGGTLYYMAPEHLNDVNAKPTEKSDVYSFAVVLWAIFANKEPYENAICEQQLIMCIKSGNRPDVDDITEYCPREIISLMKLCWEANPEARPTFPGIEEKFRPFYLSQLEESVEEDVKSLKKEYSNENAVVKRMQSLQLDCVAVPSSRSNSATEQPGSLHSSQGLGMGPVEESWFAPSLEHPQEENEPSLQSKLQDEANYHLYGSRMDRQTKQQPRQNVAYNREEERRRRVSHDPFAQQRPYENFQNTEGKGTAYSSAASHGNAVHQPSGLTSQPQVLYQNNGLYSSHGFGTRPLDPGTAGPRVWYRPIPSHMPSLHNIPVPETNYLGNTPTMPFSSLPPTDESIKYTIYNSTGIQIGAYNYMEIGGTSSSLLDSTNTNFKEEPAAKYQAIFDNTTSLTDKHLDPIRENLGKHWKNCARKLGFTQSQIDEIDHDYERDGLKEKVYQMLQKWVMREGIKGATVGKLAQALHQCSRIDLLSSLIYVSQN
Method in brief: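 FADD-deficient Jurkat cells co-treated 24 h with 10 ng/ml human recombinant TNF-α and 10 μM compound; MTS viability normalized to DMSO control (100%); protection delta = viability with TNF-α plus compound minus viability with TNF-α alone (negative if toxic); n = 3.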

[6] = test system: Jurkat; assay: Protection against staurosporine-induced apoptosis in human Jurkat assessed as increase in cell viability at 0.1 to 50 uM measured after 24 hrs by MTS assay; type: functional, cell-based; settings: dose 0.1-50 µM
Method in brief: (§1)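 Jurkat wild-type cells treated with TRAIL-Flag (20 ng/mL) or staurosporine (100 nM) together with increasing compound doses for 24 h; viability by MTS reduction as % of DMSO-treated cells; mean ± SD, n = 3.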

[7] = test system: Jurkat; assay: Protection against TRAIL-induced apoptosis in human Jurkat assessed as increase in cell viability at 0.1 to 50 uM measured after 24 hrs by MTS assay; type: functional, cell-based; settings: dose 0.1-50 µM; method in brief: as §1

IC50 [1] | IC50 [3] | IC50 [4] | SMILES | Activity [2] | Activity [5] | Activity [6] | Activity [7]
1.8 µM | > 10 µM | > 10 µM | CCCCNc1nc2ccc([N+](=O)[O-])cc2[nH]1 | Toxic | 56.9% |  | 
2.21 µM | > 10 µM | > 10 µM | CCCCNc1nc2cc([N+](=O)[O-])ccc2s1 |  | 56.1% | inactive | inactive
